High-throughput results: PubChem BioAssay, several laboratories
In the library only some 6.1% were active in any assay of this set; here they are far more common.
DAT uptake mod – modulates human dopamine transporter uptake under cocaine. Q01959. LLC-PK1 hDAT cells, [14C]-dopamine uptake with cocaine IC80; actives deviate in either direction. B-score at 10 µM. 110,000 compounds, 1.3% hits. AID 449768;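 active means Z score or B-score, a plate-position-corrected score, falls beyond the plate's 99.7% confidence bounds, in either direction; inactive means both scores lie inside the 99.7% bounds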;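 further: scored against the spread of the other compound wells on the same plate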
Target sequence (Q01959 whole entry, looked up): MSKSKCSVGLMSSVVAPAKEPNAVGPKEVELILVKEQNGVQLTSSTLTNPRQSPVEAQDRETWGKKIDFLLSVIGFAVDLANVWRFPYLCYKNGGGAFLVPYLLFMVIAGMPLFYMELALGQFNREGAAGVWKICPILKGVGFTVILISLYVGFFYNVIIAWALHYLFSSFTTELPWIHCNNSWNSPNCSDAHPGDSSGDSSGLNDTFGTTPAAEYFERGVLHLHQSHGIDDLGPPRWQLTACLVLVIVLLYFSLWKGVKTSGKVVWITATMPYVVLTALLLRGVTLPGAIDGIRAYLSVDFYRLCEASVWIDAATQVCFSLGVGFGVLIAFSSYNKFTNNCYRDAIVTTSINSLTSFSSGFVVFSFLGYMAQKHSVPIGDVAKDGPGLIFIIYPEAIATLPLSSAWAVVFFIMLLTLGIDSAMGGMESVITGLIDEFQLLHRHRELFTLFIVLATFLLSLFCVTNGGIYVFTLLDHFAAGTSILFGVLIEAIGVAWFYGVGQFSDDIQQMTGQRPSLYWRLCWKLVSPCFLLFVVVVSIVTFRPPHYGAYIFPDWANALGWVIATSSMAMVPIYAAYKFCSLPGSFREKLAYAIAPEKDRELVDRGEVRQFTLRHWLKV
Yeast growth inh – chemicals that inhibit yeast BB579 growth in restrictive medium (lifespan-shortening candidates); S. cerevisiae BB579 growth, OD615, 48 h; AID 804; 140,000 compounds, 0.51% hits; inhibition, % at 10 µM;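 active means inhibition above a set limit, 3 SD over the mean compound inhibition, cut at about 44% in these data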
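Test system: S. cerevisiae DeaD strain BB579 yeast; Medium: restrictive CSMM-D medium; Compound: one dose, 10 µM compound with 0.25% DMSO; Incubation: 4 h cell preincubation, 48 h compound exposure, 30 °C humidified; Signal: OD at 615 nm; Benchmarks: amphotericin B at 10 µg/mL as positive control.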
WT yeast gro inh – growth inhibition of WT yeast, mitochondrial fusion screen; mitochondrial fusion phenotypic screen, WT strain; inhibition, % at 10 µM; 190,000 compounds, 2.1% hits; AID 1362; in the data active means inhibition above about 58%; tested in S. cerevisiae
RAM network inh – yeast RAM network inhibition | AID 868 | S. cerevisiae dse1pr::URA3 reporter, 5-FOA growth OD615, 2 d; analog-sensitive cbk1-as2 kinase mutant strain | inhibition, % at 50 µM | 190,000 compounds, 1.8% hits;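 active means inhibition above a set limit, 3 SD over mean compound inhibition, cut at about 8.4% in these data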;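 further: 0% = DMSO-only wells with no growth and 100% = 10 µM 1-NA-PP1 full growth; inhibition rescues growth on 5-FOA so higher OD means more RAM inhibition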
Yeast life ext – extends the lifespan of yeast. S. cerevisiae growth with nicotinamide, OD615; deaD strain in restrictive glucose medium. inhibition of the nicotinamide effect, % at 10 µM. AID 775. 130,000 compounds, 0.68% hits;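 active means inhibition above a set limit, placed 3 SD over the median of all compounds, cut at about 26% in these data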;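 further: 0% = nicotinamide-treated wells and 100% = cells grown without nicotinamide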
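assay system = DeaD-strain S. cerevisiae | buffer or medium = restrictive glucose medium | reagent = 1.5 mM nicotinamide | compound = 10 µM single point, 0.25% DMSO | incubation = 48 h compound exposure at 30 °C, humidified | signal = OD615 measurement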
Measles CPE – protection of cells from measles virus | Measles virus-infected cells, CPE protection, absorbance | 140,000 compounds, 1.5% hits | protection (pct of control), % at 4 µM; in the data active means protection mostly above about 24%, no sharp cut-off; inactive means mostly below about 26%
RAM efflux-def – restores 5-FOA growth of efflux-deficient yeast | AID 1305 | max inhibition, % | S. cerevisiae efflux-deficient reporter strain, 5-FOA growth OD615, 2 days | shares compounds with RAM network inh | 1,200 tested, under 10 active; call rule not given here;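 further: plate controls were vehicle for no effect and reference inhibitor for full effect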
Starred values were filed as active, the others as inactive; · = not tested or not shown.

SMILES	DAT uptake mod	Yeast growth inh	WT yeast gro inh	RAM network inh	Yeast life ext	Measles CPE	RAM efflux-def
COc1ccc(S(=O)(=O)Nc2cccc(S(=O)(=O)N3CCCCCC3)c2)cc1	·	-29	-15	14*	6	5	5
Cc1nn(-c2ccccc2)cc1C(c1c(N)[nH]c(=S)[nH]c1=O)c1c(N)[nH]c(=S)[nH]c1=O	·	·	-5	-1	·	·	·
O=C1CC(NC(=O)C(F)(F)F)=NN1c1ccccc1	·	·	4	1	·	·	·
COc1cccc(CN(Cc2ccccc2F)S(=O)(=O)c2ccc(S(=O)(=O)NCc3ccccc3)cc2)c1	·	-40	-1	18*	12	7	4
Cc1ccc(NCC(O)C(O)C(O)CO)cc1C (stereo not given)	-0.87	-24	-2	0	-9	1	·
O=C(NCCc1ccccc1)c1c(O)c2cccc3c2n(c1=O)CC3	0.06	-62	3	22*	3	2	2
COC(=O)c1sccc1NC(=O)Nc1cccc(F)c1	·	·	20	4	·	·	·
Cc1cc(C(=O)CSc2ccc(Cl)cc2)cc(C)c1OC(=S)N(C)C	1.4	-26	17	12*	-4	26	5
O=C(c1oc2ccccc2c1CSCc1ccccc1)N1CCN(c2ncccn2)CC1	0.16	-34	17	12*	-6	13	1
COC(=O)c1ccc(CNC(=O)COC(=O)c2cc(Cl)nc(Cl)c2)cc1	·	·	-4	4	·	·	·
COC(=O)C1CN(S(=O)(=O)c2ccccc2)CCN1S(=O)(=O)c1ccccc1 (stereo not given)	0.27	-30	4	1	5	10	·
Cc1ccccc1C(=O)NNC(=O)CSc1nc(-c2ccccc2)cc(=O)[nH]1	·	·	1	1	·	·	·
COc1ccccc1OCC(=O)Nc1ccc(CSc2ccccc2)cc1C	0.15	-29	7	18*	0	2	3
CSCSC1=C(C#N)C(c2ccc(Cl)cc2)C(C(C)=O)=C(C)N1 (stereo not given)	0.34	-30	57	15*	-16	21	4
COC(=O)CCCC1=CC2=C(c3ccccc3)C(=O)C(C)(OC(=O)C3CCCC3)C(=O)C2=CN1Cc1ccc(OC)cc1 (stereo not given)	-0.57	·	·	·	·	·	·
COc1ccc(/C=C2\SC(=S)N(C(Cc3ccccc3)C(=O)O)C2=O)cc1 (stereo not given)	·	·	-34	34*	·	·	4
COc1ccc2c(c1)C(C)CC(C)(C)N2C(=O)CSc1nc2ccccc2s1 (stereo not given)	0.52	-21	57	13*	-5	8	4
Cc1cccc(C)c1NC(=O)CN(c1ccccn1)S(=O)(=O)c1ccc(F)cc1	·	·	4	1	·	·	·
O=C(CSc1nnc(-c2ccc(Cl)s2)o1)N1CCCc2ccccc21	1.3	-23	18	14*	-5	12	2
Cn1nc(C(F)(F)F)c(/C=N/OC(=O)c2ccccc2)c1SCc1ccccc1Cl	-0.31	-28	0	12*	6	6	2
CN1CCN(S(=O)(=O)c2cc([N+](=O)[O-])ccc2Cl)CC1	·	·	30	0	·	·	·
Cc1ccc(-c2ccc(C(=O)Nc3cccc(F)c3)o2)c2ccccc12	0.57	-4	21	4	1	6	·
CCN(CC)c1ccc(/C=C(\C#N)C(N)=O)cc1	·	·	-5	1	·	·	·
O=C(c1ccc(Cl)cc1[N+](=O)[O-])N(Cc1ccccc1)Cc1ccccc1	·	-25	61*	13*	7	7	3
COCCNC(=O)C(c1ccc(F)cc1)N(C(=O)CCC(=O)Nc1nccs1)c1ccc(C)cc1 (stereo not given)	·	·	-6	12*	·	·	2
SMILES	DAT uptake mod	Yeast growth inh	WT yeast gro inh	RAM network inh	Yeast life ext	Measles CPE	RAM efflux-def
CC1=CC2=NC(=O)CC(C)(C(=O)N(CC(=O)NC(C)(C)C)Cc3cccs3)N2C=C1 (stereo not given)	0.13	7	-3	3	-7	6	·
CC1CC1C(=O)OCC(=O)NCc1ccc(Cl)cc1 (stereo not given)	0.037	-13	4	0	-7	11	·
O=C(COC(=O)CNS(=O)(=O)c1ccc2ccccc2c1)Nc1ccccc1Sc1ccccc1	·	-31	-1	23*	0	14	4
CCn1c(CSc2nc3ccccc3[nH]2)nc2cc(C(=O)O)ccc21	-0.59	2	6	0	-4	9	·
O=C(CCC(=O)NC1CCCCCC1)Nc1nnc(C(F)(F)F)s1	0.41	-8	-18	0	-3	10	·
Cc1ccc(S(=O)(=O)N(CCCO)CC(O)CON=C2c3ccccc3-c3ccccc32)cc1 (stereo not given)	·	-25	59*	13*	-1	2	3
C(=N\c1nc2ccccc2n1CCN1CCCCC1)/c1ccc2c(c1)OCO2	-0.2	-4	5	0	-30	6	·
CCOc1cc(/C=N/Nc2nc(Nc3ccccc3)nc(N3CCCCC3)n2)ccc1OCC(=O)O	·	·	25	19*	·	·	8
Cc1ccc(S(=O)(=O)N2CCC(C)CC2)cc1[N+](=O)[O-]	·	·	-2	23*	·	·	2
CCCCNC(=O)c1sc(=S)n2c1[nH]c(=O)c1ccccc12	-0.3	-24	-7	2	-23	12	·
CC1CN(c2nnnn2-c2ccccc2)CC(C)O1 (stereo not given)	-0.11	6	16	2	14	3	·
COc1ccc2cc(C(=O)N3CCCCCC3)sc(=O)c2c1OC	0.35	4	-31	0	-4	8	·
C=CCN1C(=O)/C(=C\c2cc(Br)c(OCc3ccccn3)c(OC)c2)SC1=S	·	·	2	19*	·	·	2
Cn1cnnc1SC1c2cccc3cccc(c23)C1NS(=O)(=O)c1ccc(Cl)cc1 (stereo not given)	·	-32	0	12*	5	21	2
CCN=C1S/C(=C\c2cc(OCC)c(O)cc2Br)C(=O)N1CC	·	-43	-3	12*	2	3	3
COc1ccc2nc(SCc3cccc(C)c3)nc(C)c2c1	·	-47	6	6	-7	8	·
O=C(COC(=O)c1ccccc1C(=O)c1ccccc1)Nc1ccc(SC(F)F)cc1	·	-26	36	13*	4	8	3
C=C(C)CNC(=S)Nc1nc2c(cc1C(=O)OCC)CCCC2	·	-47	-1	12*	6	2	3
COc1ccccc1NC(=O)Nc1nnc(-c2ccco2)s1	·	-41	-9	7	-10	30	·
CCCCN(C(=O)c1cccc2c(=O)c(C)c(-c3ccccc3)oc12)c1ccccc1	·	-24	78*	16*	29*	1	2
COc1ccc(Nc2nc3c(C)cccc3cc2C#N)c(OC)c1	·	-36	18	12*	7	9	5
COCCCNS(=O)(=O)c1ccc2c(c1)OCCO2	0.43	-26	4	2	-4	7	·
